# Source: PubChem
# STAT3 inh: IL-6 driven STAT3 reporter inhibitors, primary screen, U3A cells, luciferase, luminescence, MLSCN library. actives 0.89% (n = 190,000). IL-6 STAT3-luciferase reporter; host cell line lacks STAT1. inhibition, % at 5.5 µM;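 active = inhibition above the mean inhibition across all screened compounds plus 3 SD, cut at about 44% in these data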;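 also: 0% = DMSO only wells and 100% = 100 µM nifuroxazide control wells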
# STAT3 activator: IL-6 driven STAT3 reporter potentiators, primary screen, U3A cells, luciferase, luminescence, MLSCN library. IL-6 STAT3-luciferase reporter; 100% = signal with IL-6 EC80 alone. activation (% of control), % at 5.6 µM. actives 0.91% (n = 190,000). AID 871, 2007;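 active = activation above the screen-wide mean of compound activation plus 3 SD, cut at about 130% in these data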;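 also: 0% = background luminescence of wells with medium and substrate only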
#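 System – human U3A cells carrying STAT3-luciferase construct · Probe or stimulus – Interleukin-6, 33 ng/mL · Schedule – compound 1 h, then IL-6 6 h at 37 °C · Signal – luminescence from STAT3-driven luciferase reporter · Evaluation – percent of IL-6-only median luminescence · Benchmarks – IL-6-only high control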
# NF-kB expr up: activators of NF-kB expression in neurons, primary screen, cell-based, HTS; human neuronal cells, NF-kB reporter expression; hits give high values; fold change at 12.5 µM; actives 1.6% (n = 190,000); in the data active = fold change above about 3.3
# STAT1 inh-1: STAT1 signaling inhibitors, primary screen, cell-based, HTS, luciferase reporter; NIH 3T3 STAT1-luciferase reporter, IFN-gamma, luminescence; inhibition, % at 5.5 µM; actives 0.35% (n = 200,000); AID 920, 2007;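 active = inhibition above a set limit, the mean inhibition across all tested compounds plus 3 SD, cut at about 34% in these data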;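 also: 0% = IFN-gamma with DMSO and 100% = IFN-gamma with 300 µM nifuroxazide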
# APP 5'UTR act: activators of APP 5'UTR luciferase reporter, primary screen, SH-SY5Y cells. activation, % at 2 µM. actives 1% (n = 190,000). SH-SY5Y APP 5'UTR luciferase reporter, luminescence; zero percent = DMSO vehicle wells. AID 1276, 2008;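 active = activation above a set limit, based on mean plus 3 SD of controls, cut at about 140% in these data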
# STAT1 act: STAT1 signaling activators, primary screen, cell-based, HTS, luciferase reporter | NIH 3T3 STAT1-luciferase reporter, IFN-gamma, luminescence; 100% = IFN-gamma alone, no compound | activation (% of control), % at 5.5 µM | actives 2.6% (n = 200,000) | AID 932, 2007;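 active = activation above the screen-wide mean activation plus 3 SD, cut at about 130% in these data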;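 also: raw ratio to IFN-gamma control signal so 100% means no change and 0% no light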
# STAT1 inh-2: STAT1 signaling inhibitors, confirmation, cell-based, HTS, luciferase reporter | NIH 3T3 STAT1-luciferase reporter, IFN-gamma, luminescence | shares compounds with STAT1 inh-1 | inhibition, % at 5.5 µM | AID 1263, 2008 | actives 55% (n = 200);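 active = triplicate mean inhibition exceeding the hit cutoff computed for the primary STAT1 screen, cut at about 35% in these data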;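 also: 0% = DMSO with IFN-gamma and 100% = 300 µM nifuroxazide with IFN-gamma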
# NFkB inh: NF-kB reporter inhibitors, TNF-alpha stimulated, counter-screen for STAT1 inhibitor project, cell-based, HEK293T, luciferase luminescence. TNF-alpha induced. actives 30% (n = 200). shares compounds with STAT1 inh-1. inhibition, % at 5.7 µM;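 active = inhibition above the mean of solvent-only control wells plus 3 SD of those wells, cut at about 15% in these data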;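 also: 0% = DMSO with TNF-alpha and 100% = MG-132 control with TNF-alpha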
# STAT3 inh 2: STAT3 reporter inhibition by STAT1 hits, counter-screen for STAT1 inhibitor project, U3A cells, luciferase, luminescence, triplicate | actives 20% (n = 200) | inhibition, % at 5.7 µM | IL-6 STAT3 luciferase reporter; cells lacking STAT1 | shares compounds with STAT1 inh-1;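 active = inhibition above the mean of solvent-only control wells plus 3 SD, set per campaign, cut at about 25% in these data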;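 also: 0% = IL-6 plus DMSO and 100% = IL-6 plus nifuroxazide control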
# * = called active by the depositor; nt = no result given. Only some compounds are listed: those with a hit (about 5.1% of all), similar ones and a draw of the others.
SMILES,STAT3 inh,STAT3 activator,NF-kB expr up,STAT1 inh-1,APP 5'UTR act,STAT1 act,STAT1 inh-2,NFkB inh,STAT3 inh 2
CC(=O)Nc1ccc(-c2cc(-c3ccccc3)nc(-c3ccccc3)n2)cc1,-5.3,103.5,1.69,8.4,-9.2,92.5,nt,nt,nt
O=C(O)c1ccc(Nc2nc(-c3cc4ccccc4oc3=O)cs2)cc1O,-4.9,103.7,0.66,-11.1,-5.0,110.5,nt,nt,nt
NS(=O)(=O)c1ccc(CCNC(=O)c2ccc(C#CC3(O)CCCCC3)cc2)cc1,16.7,87.5,0.32,51.6*,1.3,51.8,-16.2,7.7,-30.0
COCCn1c(C)cc(C(=O)COc2ccc(C)nc2[N+](=O)[O-])c1C,31.7,76.3,0.46,35.9*,-1.9,66.0,-15.2,11.4,2.4
FC(F)(F)c1ccc(Oc2ccc(Cl)cc2Br)nc1,6.4,102.6,1.12,3.5,15.1,97.0,nt,nt,nt
CC1=NN(c2nc3ccccc3[nH]2)C(=O)/C1=C/N(C)C,29.0,78.0,0.85,41.2*,27.8,60.6,-92.0,-3.0,-14.8
Fc1ccc(-n2nnc(-c3cnc4ccccc4c3)n2)cc1,nt,nt,2.17,83.0*,98.4,23.7,20.9,75.9*,77.7*
O=C(O)c1ccc(N/N=C/c2cc3c(cc2[N+](=O)[O-])OCO3)cc1,36.0,73.2,0.9,35.8*,24.0,65.4,65.1*,44.9*,15.2
Cc1ccc(-n2nnnc2CCl)cc1,2.6,100.7,0.97,30.3,18.6,70.2,nt,nt,nt
N#C/C(=N\Nc1cccc([N+](=O)[O-])c1)C(=O)c1ccc(Br)cc1,37.7,72.0,0.49,69.2*,-6.9,35.0,43.8*,12.1,29.1*
O=C(Oc1ccc2ccccc2c1)c1ccco1,3.0,101.2,1.22,-7.8,-18.6,105.5,nt,nt,nt
Cc1nc(SCC(=O)O)c(C#N)c(C)c1CC(=O)c1ccccc1,0.4,104.0,1.12,10.4,-2.5,91.7,nt,nt,nt
Cn1ncc(Br)c1C(=O)NC12CC3CC(CC(C3)C1)C2,9.2,95.3,1.12,-7.9,18.0,107.0,nt,nt,nt
CCOC(=O)C(=CNc1cc(C)ccc1C)C(=O)OCC,28.2,80.1,0.73,37.0*,-8.2,66.7,33.5,-1.4,-18.4
CCOC(=O)C(=CNc1cc(C)nn1-c1ccc(C)cc1)C(=O)OCC,16.4,89.7,0.7,69.4*,-21.8,35.8,59.9*,39.7*,14.8
Cc1cc(C(=O)CSc2nncs2)c(C)n1Cc1ccco1,42.7,66.6,4.73*,35.3*,181.4*,66.5,-14.7,20.5*,25.6*
CS(=O)(=O)c1nc(-c2ccccc2)cc(C(F)(F)F)n1,5.6,100.8,0.94,35.7*,-62.4,67.3,47.1*,-3.4,2.5
C=CCNc1nc(-c2ccc(O)c(C(N)=O)c2)cs1,7.5,93.8,1.07,-8.0,3.1,101.2,nt,nt,nt
Cn1cc([N+](=O)[O-])c(C(=O)Nc2cc(Oc3ccccc3)cc([N+](=O)[O-])c2)n1,18.4,87.2,0.72,34.8*,-97.4,69.2,40.4*,24.0*,-0.7
O=C(C1CCC(CNc2nc(=S)[nH]c3ccccc23)CC1)N1CCN(c2ccc(F)cc2)CC1 (stereo not drawn),5.6,96.6,0.76,48.0*,1.9,54.6,33.2,5.8,18.6
CN(C)c1ccc(C(=O)n2nnc3ccccc32)cc1,8.3,94.0,1.99,18.0,-6.4,87.7,nt,nt,nt
Cn1ccnc1SCC(=O)c1cccc(Br)c1,-17.8,121.0,1.49,-14.2,45.8,113.0,nt,nt,nt
COc1ccccc1Cn1c(SCC(N)=O)nc2c(oc3ccccc32)c1=O,9.8,97.5,1.04,-11.3,-1.1,108.5,nt,nt,nt
Cc1ccc(NC(=O)COC(=O)/C=C/c2c(C)nn(-c3ccc(F)cc3)c2Cl)cc1F,-7.8,106.6,0.99,1.2,17.4,98.9,nt,nt,nt
C=CCc1ccccc1OCC(=O)N/N=C/c1ccc(OC(C)=O)cc1OC(C)=O,11.5,90.6,1.1,5.7,-36.1,95.0,nt,nt,nt
SMILES,STAT3 inh,STAT3 activator,NF-kB expr up,STAT1 inh-1,APP 5'UTR act,STAT1 act,STAT1 inh-2,NFkB inh,STAT3 inh 2
O=C(O)C(Cc1c[nH]c2ccccc12)NS(=O)(=O)c1ccc(Cl)cc1 (stereo not drawn),-9.9,115.8,0.85,3.2,12.5,95.8,nt,nt,nt
CCN(CC)c1ccc(C=C2C(=O)OC3(CCCCC3)OC2=O)cc1,9.3,102.3,1.2,-2.1,-19.0,101.2,nt,nt,nt
CCOC(=O)c1c(C)nc2sc3c(=O)n(-c4ccc(OC)cc4)nnc3c2c1-c1ccc(OC)cc1,7.8,95.0,0.81,49.6*,-7.9,55.7,47.9*,9.2,8.7
CCOC(=O)N1CCN(C(=S)NC(=O)c2cc(Br)ccc2Cl)CC1,6.8,96.1,0.95,44.3*,15.9,57.8,20.4,-8.4,0.4
COC(=O)c1ccccc1OCCOc1ccccc1C(=O)OC,-2.1,105.9,1.2,-0.6,-2.9,100.5,nt,nt,nt
CCN1C(=O)N(CC)C2C1N(CO)C(=O)N2CO (stereo not drawn),3.2,101.6,1.17,5.1,-12.3,96.7,nt,nt,nt
CN(C)C(=S)c1ccc2ccccc2n1,-5.3,107.0,0.71,5.7,-5.0,94.8,nt,nt,nt
CCNc1nc(NC(C)(C)C)nc(N2CCCCC2)n1,12.9,94.5,1.62,38.6*,3.2,64.2,23.7,-6.5,18.7
O=C1c2ccccc2-c2n[nH]c(=O)c3ccc(N4CCCCC4)c1c23,9.6,93.4,1.18,-19.2,-19.8,116.8,nt,nt,nt
CC1(C)CC(=O)C2=C(C1)N(c1ccccc1)C(=O)C2(O)C(F)(F)F (stereo not drawn),3.6,96.9,1.14,5.3,17.2,95.3,nt,nt,nt
Cc1ccccc1NC(=O)C(=Cc1ccc(C(=O)O)cc1)C(=O)Nc1ccccc1C,-13.1,111.3,0.69,41.0*,-9.5,62.1,46.1*,-1.3,-14.6
CC(=O)N/C(=C/c1ccc([N+](=O)[O-])cc1)C(=O)O,1.9,102.8,1.23,-1.6,-1.7,99.8,nt,nt,nt
O=C(OCc1nc2ccccc2s1)c1ccc(Br)o1,-20.3,120.3,1.26,-7.9,22.2,107.0,nt,nt,nt
Cc1ccc(C(=O)Nc2cccc(N(C)S(C)(=O)=O)c2)cc1S(=O)(=O)Nc1ccccc1,22.4,85.7,0.68,39.7*,6.3,64.5,34.4*,7.2,9.2
